The text below walks through data of ChEMBL document CHEMBL1122850, “Synthesis of 6-anilino-2-thiouracils and their inhibition of human placenta iodothyronine deiodinase” (J Med Chem, 1985).

As usually defined, the inhibition is how much of the control response was suppressed. A high value points to a response far below the control.

Assay [1] concerns the target T1, Thyroxine 5-deiodinase (Homo sapiens) (UniProt P55073).
T1 sequence (whole entry): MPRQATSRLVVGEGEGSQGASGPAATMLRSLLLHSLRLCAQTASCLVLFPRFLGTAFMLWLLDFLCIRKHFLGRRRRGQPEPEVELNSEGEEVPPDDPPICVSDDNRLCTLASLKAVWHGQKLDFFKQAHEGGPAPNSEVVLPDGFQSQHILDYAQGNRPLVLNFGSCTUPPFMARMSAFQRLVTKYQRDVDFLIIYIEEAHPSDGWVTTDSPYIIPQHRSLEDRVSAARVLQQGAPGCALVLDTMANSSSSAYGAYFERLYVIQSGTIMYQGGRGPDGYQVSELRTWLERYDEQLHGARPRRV
The assay can be described thus: Inhibition of Human placenta inner-ring Iodothyronine 5-deiodinase activity measured as rT3 production in presence of DTT concentrations of 1.56 mM. The method, boiled down: (§1)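 Placenta microsomes (225 μg/tube) incubated with 290 pmol T4 in 0.1 M potassium phosphate–0.01 M EDTA (pH 7.4), 60 min, 37 °C. DTT varied over 0.2–100 mM in place of 0.25 mM. Inhibitor present at 5 mM. rT3 production (pmol/tube) measured by radioimmunoassay and compared with control tubes without inhibitor. Quadruplicate incubations.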

Assay [2] addresses T1, Thyroxine 5-deiodinase (Homo sapiens). Kind of assay: Inhibition of Human placenta inner-ring Iodothyronine 5-deiodinase activity measured as rT3 production in presence of DTT concentrations of 12.5 mM. The essentials:
as §1

For assay [3] the target is unchanged. The assay can be described thus: Inhibition of Human placenta inner-ring Iodothyronine 5-deiodinase activity measured as rT3 production in presence of DTT concentrations of 100 mM. The essentials:
as §1

For assay [4] the target is unchanged. The assay can be described thus: Inhibition of Human placenta inner-ring Iodothyronine 5-deiodinase activity measured as rT3 production in presence of DTT concentrations of 0.2 mM. The essentials: as §1
Assay [5] has the same target. The assay can be described thus: Inhibition of Human Placenta Inner-Ring Iodothyronine 5-deiodinase at the compound concentration of 5 mM. The method, boiled down: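 Human placenta microsomal fraction (225 μg/tube) incubated 60 min at 37 °C with 290 pmol T4 in 0.1 M potassium phosphate–0.01 M EDTA, pH 7.4, with 0.25 mM DTT. Inhibitors at 5 mM, diluted from 30 mM stocks in 0.04 M NaOH. rT3 formed measured by radioimmunoassay. Inhibition relative to uninhibited control, quadruplicate incubations.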

For `CCCc1cc(=O)[nH]c(=S)[nH]1`, the rT3 Production in assay [1] is 13.3 pmol/tube; in assay [2], 43.3 pmol/tube; in assay [3], 104 pmol/tube; in assay [4], 2.6 pmol/tube. The same compound showed an inhibition in assay [5] of 29%.

Take `CCCCc1ccc(Nc2cc(=O)n(C)c(=S)[nH]2)cc1`: the inhibition in assay [5] is 20%. As for `Cn1c(=S)[nH]c(N)c(Cc2ccccc2)c1=O`, in assay [5], the inhibition was 79%. The same measure, in the same setting: for `Nc1cc(O)nc(S)n1` the value was 16%. Still for that read-out and setting: then `CCc1ccc(Nc2cc(=O)n(C)c(=S)[nH]2)cc1`, with 0%. Regarding `CCCCc1ccc(Nc2cc(O)nc(S)n2)cc1`, the rT3 Production stood at 0.8 pmol/tube in assay [1], 2.5 pmol/tube in assay [2], 4.1 pmol/tube in assay [3] and 0.2 pmol/tube in assay [4]. Moreover, the inhibition in assay [5] came out at 96%. With `CCc1ccc(Nc2cc(O)nc(S)n2)cc1`, in assay [5], the inhibition was found to be 85%.

`CCc1ccc(Nc2cc(=O)[nH]c(=S)n2C)cc1`: in assay [5], the inhibition is 2%. The same measure, in the same setting: then `Oc1cc(Nc2ccccc2)nc(S)n1`, with 31%.
